# Experimental data from ChEMBL document CHEMBL4393678, “Novel Tetrahydroquinazolinamines as Selective Histamine 3 Receptor Antagonists for the Treatment of Obesity” (J Med Chem, 2019).
# Calls of active or inactive are those of the source. No cut-off for these calls is given here.
# What was measured:
# Histamine H2 receptor [1] = target: T1, Histamine H2 receptor (Homo sapiens, UniProt P25021); experiment: Agonist activity at recombinant human Gs-coupled H2 receptor expressed in HEK293T cells assessed as inhibition of forskolin-stimulated cAMP accumulation at 10 uM preincubated for 10 to 15 followed by forskolin-stimulation by Glo-sensor assay relative to control; type: functional, cell-based; set-up: scale not given: the % may be the effect or the level left
# T1 sequence (P25021 whole entry): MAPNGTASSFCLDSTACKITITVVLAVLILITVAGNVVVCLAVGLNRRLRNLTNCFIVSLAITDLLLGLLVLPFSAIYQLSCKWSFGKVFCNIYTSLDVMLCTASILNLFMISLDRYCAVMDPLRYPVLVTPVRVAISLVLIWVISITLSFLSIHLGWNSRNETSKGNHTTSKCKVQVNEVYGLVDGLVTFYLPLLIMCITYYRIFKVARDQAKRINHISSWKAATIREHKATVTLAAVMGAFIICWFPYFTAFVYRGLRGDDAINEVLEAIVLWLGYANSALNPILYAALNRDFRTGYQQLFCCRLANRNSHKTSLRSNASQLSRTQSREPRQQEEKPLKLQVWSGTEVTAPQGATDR
# How it was run: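 HEK293T cells were transiently co-transfected with GloSensor-22F cAMP plasmid and human H2R plasmid, then held 15–18 h at 37 °C in 5% CO2. Cells were loaded with sodium luciferin (1 mg/ml) for 90 min. Agonist mode used 10 µM compound, with luminescence read directly after 10–15 min. Screening was in triplicate, scored as ≥50% change versus control.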
# Histamine H2 receptor [2] = target: T1, Histamine H2 receptor; experiment: Agonist activity at recombinant human Gs-coupled H2 receptor expressed in HEK293T cells assessed as inhibition of forskolin-stimulated cAMP accumulation preincubated for 10 to 15 followed by forskolin-stimulation by Glo-sensor assay; type: functional, cell-based
# Histamine H3 receptor [3] = target: T2, Histamine H3 receptor (Homo sapiens, UniProt Q9Y5N1); experiment: (§1) Antagonist activity at recombinant human Gi-coupled H3 receptor expressed in HEK293T cells assessed as reduction in histamine-induced inhibition of forskolin-stimulated cAMP accumulation preincubated for 10 to 15 followed by histamine addition for 10 mins and subsequent forskolin-stimulation by Glo-sensor assay; type: functional, cell-based
# T2 sequence (Q9Y5N1 whole entry): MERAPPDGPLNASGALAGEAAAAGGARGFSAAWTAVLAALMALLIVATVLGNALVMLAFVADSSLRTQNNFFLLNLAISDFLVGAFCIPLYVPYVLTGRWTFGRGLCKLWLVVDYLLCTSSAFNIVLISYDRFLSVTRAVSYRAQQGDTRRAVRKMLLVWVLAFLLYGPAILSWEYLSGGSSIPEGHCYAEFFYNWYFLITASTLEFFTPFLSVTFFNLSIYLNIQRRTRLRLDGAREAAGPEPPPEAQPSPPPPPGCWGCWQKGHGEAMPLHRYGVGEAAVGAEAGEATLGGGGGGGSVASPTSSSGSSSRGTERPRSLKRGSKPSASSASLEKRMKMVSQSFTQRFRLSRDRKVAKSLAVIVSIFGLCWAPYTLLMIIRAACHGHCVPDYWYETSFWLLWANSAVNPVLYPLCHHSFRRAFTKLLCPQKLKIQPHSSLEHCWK
# [4] = target: Histamine H4 receptor (Homo sapiens) (UniProt Q9H3N8); experiment: Agonist activity at recombinant human Gi-coupled H4 receptor expressed in HEK293T cells assessed as inhibition of forskolin-stimulated cAMP accumulation at 10 uM preincubated for 10 to 15 followed by forskolin-stimulation by Glo-sensor assay; type: functional, cell-based
# Sequence of Histamine H4 receptor (Homo sapiens) (Q9H3N8 whole entry): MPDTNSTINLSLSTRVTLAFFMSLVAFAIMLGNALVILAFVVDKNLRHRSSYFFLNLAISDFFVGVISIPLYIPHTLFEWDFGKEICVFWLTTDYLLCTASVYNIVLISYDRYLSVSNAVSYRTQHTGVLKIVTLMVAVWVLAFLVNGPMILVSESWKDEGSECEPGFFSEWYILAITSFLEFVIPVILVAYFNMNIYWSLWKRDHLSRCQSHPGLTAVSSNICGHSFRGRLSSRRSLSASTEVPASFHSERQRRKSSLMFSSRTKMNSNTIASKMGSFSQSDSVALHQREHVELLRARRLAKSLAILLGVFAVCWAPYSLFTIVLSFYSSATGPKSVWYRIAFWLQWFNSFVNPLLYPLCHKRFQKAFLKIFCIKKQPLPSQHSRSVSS
# [5] = target: Histamine H4 receptor (Homo sapiens) (UniProt Q9H3N8); experiment: as §1, with “H4” for “H3”, “accumulation at 10 uM” for “accumulation”; type: functional, cell-based
# [6] = target: Histamine H1 receptor (Homo sapiens) (UniProt P35367); experiment: Agonist activity at H1R (unknown origin) expressed in HEK293 cells harboring luc2P/NFAT-RE plasmid at 10 uM after 6 to 8 hrs by luciferase reporter gene assay; type: cell-based
# Sequence of Histamine H1 receptor (Homo sapiens) (P35367 whole entry): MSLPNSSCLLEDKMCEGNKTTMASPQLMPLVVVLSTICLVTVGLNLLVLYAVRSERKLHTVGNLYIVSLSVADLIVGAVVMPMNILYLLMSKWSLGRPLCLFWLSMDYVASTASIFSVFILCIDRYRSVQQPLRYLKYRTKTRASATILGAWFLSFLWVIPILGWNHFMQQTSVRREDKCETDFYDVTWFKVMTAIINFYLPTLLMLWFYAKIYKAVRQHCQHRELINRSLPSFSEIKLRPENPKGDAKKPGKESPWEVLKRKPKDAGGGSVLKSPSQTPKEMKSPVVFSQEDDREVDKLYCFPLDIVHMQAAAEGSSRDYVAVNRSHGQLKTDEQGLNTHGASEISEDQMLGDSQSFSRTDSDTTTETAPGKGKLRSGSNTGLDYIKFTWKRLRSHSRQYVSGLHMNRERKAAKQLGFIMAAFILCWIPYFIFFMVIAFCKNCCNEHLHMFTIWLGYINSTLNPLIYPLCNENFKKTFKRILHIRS
# How it was run: (§2)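 NFAT-RE luciferase assay in HEK293T cells transiently co-transfected with luc2P/NFAT-RE plasmid and receptor plasmid. Cells plated in DMEM and incubated overnight at 37 °C, 5% CO₂. Compounds and reference ligands applied for 6-8 h. Luciferase read after adding Bright-Glo substrate (1 mg/ml final).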
# [7] = target: Histamine H1 receptor (Homo sapiens) (UniProt P35367); experiment: Antagonist activity at H1R (unknown origin) expressed in HEK293 cells harboring luc2P/NFAT-RE plasmid at 10 uM after 6 to 8 hrs by luciferase reporter gene assay; type: cell-based; how it was run: as §2
# [8] = target: T3, Cholecystokinin receptor type A (Homo sapiens, UniProt P32238); experiment: Displacement of [I125]bolton hunter-CCK-8S from recombinant human CCK1 receptor expressed in stable CHO cells measured after 1 to 2 hrs by microscintillation counting method; type: cell-based
# T3 sequence (P32238 whole entry): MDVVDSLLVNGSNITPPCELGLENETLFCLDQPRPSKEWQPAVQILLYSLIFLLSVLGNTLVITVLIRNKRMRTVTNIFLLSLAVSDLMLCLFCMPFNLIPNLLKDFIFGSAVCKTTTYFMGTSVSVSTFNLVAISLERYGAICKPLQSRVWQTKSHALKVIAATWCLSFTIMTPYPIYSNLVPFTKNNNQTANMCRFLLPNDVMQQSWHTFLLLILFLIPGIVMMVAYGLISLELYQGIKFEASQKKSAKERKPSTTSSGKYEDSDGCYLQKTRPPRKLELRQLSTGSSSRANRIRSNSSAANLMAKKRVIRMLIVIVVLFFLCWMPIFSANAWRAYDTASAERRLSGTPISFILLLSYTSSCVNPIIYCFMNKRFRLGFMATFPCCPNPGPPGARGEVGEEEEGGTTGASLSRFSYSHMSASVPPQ
# Histamine H3 receptor [9] = target: T2, Histamine H3 receptor; experiment: Displacement of [3H]N-alpha-methylhistamine from recombinant human H3 receptor expressed in HEK293T cells measured after 90 mins by liquid scintillation counting method; type: cell-based
# [10] = Drug level in C57BL/6J mouse serum assessed as metabolite formation treated with 4-(4-Methoxyphenyl)-8-methyl-5,6,7,8-tetrahydroquinazolin-2-amine at 20 mg/kg, po by LC-MS/MS analysis; type: ADME, organism-based; conditions: in vivo
# How it was run: (§3)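 After a single 20 mg/kg oral dose in fasted male C57BL/6J mice (n=5 per time point), the demethylated metabolite was measured by LC-MS/MS (m/z 256.1→240.1) in serum and brain homogenate up to 24 h. Metabolite/parent AUC ratio was derived.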
# [11] = Drug level in C57BL/6J mouse brain assessed as metabolite formation treated with 4-(4-Methoxyphenyl)-8-methyl-5,6,7,8-tetrahydroquinazolin-2-amine at 20 mg/kg, po by LC-MS/MS analysis; type: ADME, organism-based; conditions: in vivo; how it was run: as §3
# Mus musculus [12] = experiment: Anorexic effect in 12 hrs fasted db/db-induced obese C57BL/6J mouse model assessed as reduction in cumulative food intake at 20 mg/kg, ip pretreated for 30 mins followed by food addition measured after 4 hrs; type: functional, organism-based
# Mus musculus [13] = experiment: Anorexic effect in high fat diet-induced obese C57BL/6J mouse model assessed as reduction in cumulative food intake at 10 mg/kg, po pretreated for 30 mins followed by food addition measured after 4 hrs relative to control; type: functional; set-up: scale not given: the % may be the effect or the level left
# How it was run: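 Male C57BL/6J mice on high-fat diet, starved 12 h (8 am–8 pm) with water available, housed singly. Oral dose in 5% gum acacia in normal saline, vehicle group alongside. Food given 30 min after dosing, and cumulative intake measured over the 4 h night phase (9 pm–1 am). One-way ANOVA with Newman-Keuls test.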
# Mus musculus [14] = experiment: Anti-obesity activity in high fat diet-induced obese C57BL/6J mouse model assessed as reduction in body weight at 10 mg/kg, po; type: functional, organism-based; conditions: TDE = time-dependent effect
# How it was run: (§4)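 Male C57BL/6J mice (6–8 weeks, 22–25 g) on high-fat diet, with a normal-chow group included. Daily chronic oral dosing against vehicle for six weeks. Percent body weight change followed over the treatment days, and net body weight change taken at six weeks. n=5-6 per group. Two-way ANOVA, or one-way ANOVA with Newman-Keuls test.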
# Mus musculus [15] = experiment: Anti-obesity activity in high fat diet-induced obese C57BL/6J mouse model assessed as change in body weight at 10 mg/kg, po measured after 6 weeks (reference value: 3.86 +/- 0.99 g); type: functional; how it was run: as §4
# Mus musculus [16] = experiment: Anti-obesity activity in high fat diet-induced obese C57BL/6J mouse model assessed as reduction in body fat mass at 10 mg/kg, po measured after 6 weeks relative to control by NMR-based magnetic resonance imaging analysis; type: functional; set-up: scale not given: the % may be the effect or the level left
# How it was run: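 Male C57BL/6J mice on high-fat diet dosed orally for six weeks against a vehicle-treated high-fat diet group and a chow group. Body composition (fat mass, lean mass, % body fat) measured by EchoMRI live scanning. n=5-6. One-way ANOVA with Newman-Keuls test.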
Compound,Activity (Histamine H2 receptor [1]) [%],EC50 (Histamine H2 receptor [2]; read-out: EC50) [nM],IC50 (Histamine H3 receptor [3]) [nM],Activity [4],inhibition [5],Activity [6],inhibition [7],other results
CC1CCCc2c(-c3ccc(Cl)cc3)nc(N)nc21 (stereo not drawn),50,80,900,inactive,inactive,inactive,inactive,–
CC1CCCc2c(-c3cccc(Br)c3)nc(N)nc21 (stereo not drawn),50,840,90,inactive,inactive,inactive,inactive,EC50 (Histamine H2 receptor [2]; read-out: pEC50 (converted)): 316 nM
CC1CCCc2c1nc(N)nc2C1CCCCC1 (stereo not drawn),50,360,240,inactive,inactive,inactive,inactive,–
COc1ccc(-c2nc(NC(=O)c3cc4ccccc4n3CC(=O)O)ncc2CC2CCCCC2)c(OC)c1,–,–,–,–,–,–,–,IC50 [8]: < 50 nM
Cc1ccc(C2(O)CCN(c3nc(C)nc4ccsc34)CC2)nc1,–,–,–,–,–,–,–,Ki (Histamine H3 receptor [9]): 6.07 nM
CC1CCCc2c(-c3ccc(O)cc3)nc(N)nc21 (stereo not drawn),–,–,–,–,–,–,–,Drug metabolism [10]: Metabolite_Detected; Drug metabolism [11]: Metabolite_Detected
CC1CCCc2c(-c3ccc(F)cc3)nc(N)nc21 (stereo not drawn),–,80,560,inactive,inactive,inactive,inactive,–
CC1CCCc2c(-c3cccc4ccccc34)nc(N)nc21 (stereo not drawn),< 50,–,2710,inactive,inactive,inactive,inactive,EC50 (Histamine H2 receptor [2]): Not Active
CC(N)(Cc1cnc[nH]1)C(=O)O (racemic),–,–,–,–,–,–,–,Activity (Mus musculus [12]): inactive
CC1CCCc2c(-c3ccc([N+](=O)[O-])cc3)nc(N)nc21 (stereo not drawn),50,5290,12300,inactive,inactive,inactive,inactive,EC50 (Histamine H2 receptor [2]; read-out: pEC50 (converted)): 5370 nM
CC1CCCc2c(-c3ccccc3)nc(N)nc21 (stereo not drawn),50,100,1300,inactive,inactive,inactive,inactive,–
C[C@H]1CNCCc2ccc(Cl)cc21 [LORCASERIN],–,–,–,–,–,–,–,Activity (Mus musculus [13]): 40%; Activity (Mus musculus [14]): Tde; Activity (Mus musculus [15]): 0.95 g; Activity (Mus musculus [16]): 22.4%
CC1CCCc2c(-c3ccc(Br)cc3)nc(N)nc21 (stereo not drawn),< 50,–,3100,inactive,inactive,inactive,inactive,EC50 (Histamine H2 receptor [2]): Not Active
COc1ccc(-c2nc(N)nc3c2CCCC3)cc1,–,1390,2750,inactive,inactive,inactive,inactive,EC50 (Histamine H2 receptor [2]; read-out: pEC50 (converted)): 1290 nM
COc1cccc(-c2nc(N)nc3c2CCCC3C)c1 (stereo not drawn),50,250,70,inactive,inactive,inactive,inactive,–
CC1CCCc2c(-c3ccc(C#N)cc3)nc(N)nc21 (stereo not drawn),< 50,–,5500,inactive,inactive,inactive,inactive,EC50 (Histamine H2 receptor [2]): Not Active
Cc1ccc(-c2nc(N)nc3c2CCCC3C)cc1 (stereo not drawn),50,880,2930,inactive,inactive,inactive,inactive,–
COc1ccc(-c2nc(N)nc3c2CC(C)CC3)cc1 (stereo not drawn),50,2120,4680,inactive,inactive,inactive,inactive,–
CC1CCCc2c(-c3cccc(O)c3)nc(N)nc21 (stereo not drawn),< 50,–,4610,inactive,inactive,inactive,inactive,EC50 (Histamine H2 receptor [2]): Not Active
c1ccc(CNc2ccnc(Nc3ccc(OCCN4CCCCC4)cc3)n2)cc1,–,–,–,–,–,–,–,Ki (Histamine H3 receptor [9]): 4.49 nM
CC1CCCc2c(-c3cccnc3)nc(N)nc21 (stereo not drawn),< 50,–,6800,inactive,inactive,inactive,inactive,EC50 (Histamine H2 receptor [2]): Not Active
CCCCc1cc(-c2ccc(OC)cc2)nc(N)n1,–,5180,4450,inactive,inactive,inactive,inactive,EC50 (Histamine H2 receptor [2]; read-out: pEC50 (converted)): 5250 nM
